Measurements taken from ChEMBL document CHEMBL1212705, “Gene expression signatures and small-molecule compounds link a protein kinase to Plasmodium falciparum motility” (Nat Chem Biol, 2008).
The source made the active and inactive calls. The rule behind the calls is not given here.

How the values were obtained:
[1] = system: Plasmodium falciparum; assay: Binding affinity to Plasmodium falciparum PF08_0054 at 2.5 mM by LC/MS/MS analysis
Outline: (§1)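 P. falciparum parasite lysate was incubated with agarose-immobilized inhibitor and washed extensively. Retained proteins were eluted with urea, resolved by SDS-PAGE and identified by LC/MS/MS. In a competition arm, free inhibitor (2.5 mM) was added to the lysate before incubation with the beads under identical conditions.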

[2] = system: Plasmodium falciparum; assay: Binding affinity to Plasmodium falciparum PF13_0116 at 2.5 mM by LC/MS/MS analysis; outline: as §1
[3] = system: Plasmodium falciparum; assay: Binding affinity to Plasmodium falciparum PF10_0153 at 2.5 mM by LC/MS/MS analysis; outline: as §1
[4] = system: Plasmodium falciparum; assay: Binding affinity to Plasmodium falciparum PFL1170w at 2.5 mM by LC/MS/MS analysis; outline: as §1
[5] = Inhibition of GST-fused Plasmodium falciparum recombinant CDPK1 expressed in Escherichia coli Rosetta 2 assessed as inhibition of [gamma-33P]ATP incorporation into substrate peptide by scintillation counting
[6] = system: Plasmodium falciparum; assay: Antiplasmodial activity against multidrug-resistant Plasmodium falciparum FCB after 72 hrs by SYBR green assay; assay type: functional, organism-based
Outline: (§2)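 Parasites grown in human O+ erythrocytes in RPMI with human serum and albumax. For the assay, serially diluted compounds were added to screening medium (RPMI, 4.16 mg/ml albumax) at 2.5% hematocrit and 0.3% parasitemia, then incubated 72 h in 93% N2/4% CO2/3% O2. DMSO served as baseline and uninfected erythrocytes as background. SYBR Green fluorescence was read at 520 nm to give EC50.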

[7] = system: Plasmodium falciparum; assay: Binding affinity to Plasmodium falciparum PFI1680w at 2.5 mM by LC/MS/MS analysis; outline: as §1
[8] = system: Plasmodium falciparum; assay: Antimicrobial activity against Plasmodium falciparum 3D7 schizonts infected in human erythrocytes assessed as effect on parasitemia at 225 to 450 nM after 32 hrs by microscopy
[9] = system: Plasmodium falciparum; assay: Binding affinity to Plasmodium falciparum PFL1545c at 2.5 mM by LC/MS/MS analysis; outline: as §1
[10] = system: Plasmodium falciparum; assay: Binding affinity to Plasmodium falciparum PF11_0351 at 2.5 mM by LC/MS/MS analysis; outline: as §1
[11] = system: Plasmodium falciparum; assay: Antiplasmodial activity against Plasmodium falciparum 3D7 after 72 hrs by SYBR green assay; assay type: functional, organism-based; settings: 3D7, 72 h
[12] = system: Plasmodium falciparum; assay: Binding affinity to Plasmodium falciparum PFF0160c at 2.5 mM by LC/MS/MS analysis; outline: as §1
[13] = system: Plasmodium falciparum; assay: Antimicrobial activity against Plasmodium falciparum schizonts infected in human erythrocytes assessed as minimal effect on parasite cell cycle at 450 nM treated 36 hrs after release of ring stage by microscopy
[14] = system: Plasmodium falciparum; assay: Upregulation of DNA replication gene expression in Plasmodium falciparum at 460 nM after 48 hrs by microarray analysis; assay type: functional, organism-based
Outline: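 P. falciparum 3D7 was grown in human O+ erythrocytes. Heterogeneous, unsynchronized parasites were incubated with 460 nM compound for 24 or 48 h, then compared with untreated parasites on a full-genome microarray. Transcript changes were called by a statistical test.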

[15] = system: Plasmodium yoelii; assay: Antiplasmodial activity blood stage Plasmodium yoelii infected in BALB/c mice (Mus musculus) assessed as delay in onset of parasitaemia at 10 mg/kg, perorally BID for 6 days measured after 6 days post infection by Peter's test; assay type: functional, organism-based; design: dose 10 mg/kg
[16] = system: Plasmodium falciparum; assay: Binding affinity to Plasmodium falciparum PF14_0393 at 2.5 mM by LC/MS/MS analysis; outline: as §1
[17] = Inhibition of GST-fused Plasmodium falciparum recombinant CDPK5 expressed in Escherichia coli Rosetta 2 assessed as inhibition of [gamma-33P]ATP incorporation into substrate peptide by scintillation counting
[18] = Half life in BALB/c mouse 20 mg/kg single oral dose by LC/MS/MS analysis; settings: in vivo
[19] = system: Plasmodium falciparum; assay: Binding affinity to Plasmodium falciparum MAL7P1.228 at 2.5 mM by LC/MS/MS analysis; outline: as §1
[20] = system: Plasmodium falciparum; assay: Antiplasmodial activity against pyrimethamine-resistant Plasmodium falciparum HB3 after 72 hrs by SYBR green assay; assay type: functional, organism-based; settings: HB3, 72 h; outline: as §2
[21] = system: Toxoplasma gondii; assay: Antimicrobial activity against Toxoplasma gondii […] infected in african green monkey BSC1 cells assessed as parasite invasion at 100 uM after 90 mins by microscopy relative to control
[22] = system: Plasmodium falciparum; assay: Binding affinity to Plasmodium falciparum PF14_0102 at 2.5 mM by LC/MS/MS analysis; outline: as §1
[23] = system: Plasmodium falciparum; assay: Binding affinity to Plasmodium falciparum PF14_0517 at 2.5 mM by LC/MS/MS analysis; outline: as §1
[24] = system: Plasmodium falciparum; assay: Binding affinity to Plasmodium falciparum PF10_0268 at 2.5 mM by LC/MS/MS analysis; outline: as §1
[25] = system: Toxoplasma gondii; assay: Antimicrobial activity against Toxoplasma gondii […] infected in african green monkey BSC1 cells assessed as parasite invasion at 3.1 uM after 48 hrs by microscopy relative to control; assay type: functional, BSC-1
[26] = system: Plasmodium falciparum; assay: Binding affinity to Plasmodium falciparum PF14_0541 at 2.5 mM by LC/MS/MS analysis; outline: as §1
[27] = Plasma concentration in BALB/c mouse at 20 mg/kg single oral dose after 24 hrs by LC/MS/MS analysis
[28] = system: Plasmodium falciparum; assay: Antimicrobial activity against Plasmodium falciparum 3D7 infected in human erythrocytes after 48 hrs by microscopy
[29] = system: Plasmodium falciparum; assay: Binding affinity to Plasmodium falciparum PFI0180w at 2.5 mM by LC/MS/MS analysis; outline: as §1
[30] = system: Plasmodium falciparum; assay: Binding affinity to Plasmodium falciparum PFC0720w at 2.5 mM by LC/MS/MS analysis; outline: as §1
[31] = system: Toxoplasma gondii; assay: Antimicrobial activity against Toxoplasma gondii […] infected in african green monkey BSC1 cells assessed as parasite invasion at 50 uM after 90 mins by microscopy relative to control
[32] = system: Plasmodium falciparum; assay: Binding affinity to Plasmodium falciparum CDPK1 at 2.5 mM by LC/MS/MS analysis; outline: as §1
[33] = system: Plasmodium falciparum; assay: Binding affinity to Plasmodium falciparum PF10_0363 at 2.5 mM by LC/MS/MS analysis; outline: as §1
[34] = system: Plasmodium falciparum; assay: Binding affinity to Plasmodium falciparum PF11_0191 at 2.5 mM by LC/MS/MS analysis; outline: as §1
[35] = system: Plasmodium falciparum; assay: Binding affinity to Plasmodium falciparum PF14_0075 at 2.5 mM by LC/MS/MS analysis; outline: as §1
[36] = system: Toxoplasma gondii; assay: Antimicrobial activity against Toxoplasma gondii […] infected in african green monkey BSC1 cells assessed as inhibition of parasite invasion at 1.56 uM after 48 hrs by microscopy relative to control; assay type: functional, organism-based; settings: BSC-1
[37] = system: Plasmodium falciparum; assay: Antimicrobial activity against Plasmodium falciparum 3D7 schizonts infected in human erythrocytes assessed as effect on parasitemia at 225 to 450 nM after 48 hrs by microscopy

In the case of N[C@H]1CC[C@H](Nc2nc(Nc3ccc(C(=O)N4CCCCC4)cc3)c3ncn(-c4cccc(F)c4)c3n2)CC1 [PURFALCAMINE], the Activity [1] is reported as “inactive”, the Activity [2] is reported as “inactive” and the Activity [3] is reported as “inactive”. The Activity [4] was “inactive”, the IC50 [5] was 17 nM and the EC50 [6] was 169 nM. For the same molecule, the Activity [7] was “inactive”, the inhibition [8] was “inactive” and the Activity [9] was “inactive”. The Activity [10] was “inactive”, the EC50 [11] was 230 nM and the Activity [12] was “inactive”. For the same molecule, the Activity [13] was “Active”, the Activity [14] was “Active” and the Activity [15] was “Active”. The Activity [16] was “inactive”, the IC50 [17] was > 3500 nM and the half-life [18] was 3.1 h. For the same molecule, the Activity [19] was “inactive”, the EC50 [20] was 178 nM and the Activity [21] was “<=20%”. For the same molecule, the Activity [22] was “inactive”, the Activity [23] was “inactive” and the Activity [24] was “inactive”. The Activity [25] was 60%, the Activity [26] was “inactive” and the concentration at 24 h [27] was 23 nM. For the same molecule, the EC90 ([28]; Plasmodium falciparum 3D7) was 414 nM, the EC50 ([28]; Plasmodium falciparum 3D7, 48 h) was 230 nM and the Activity [29] was “inactive”. The Activity [30] was “inactive”, the Activity [31] was “<=20%” and the Activity [32] was “Active”. The Activity [33] was “inactive”, the Activity [34] was “inactive” and the Activity [35] was “inactive”. For the same molecule, the inhibition [36] was “inactive” and the Activity [37] was “Active”.
